How the values were obtained:
Adenosine receptor A1 [1] = molecular target: T1, Adenosine receptor A1 (Rattus norvegicus, UniProt P25099); experiment: Displacement of [3H]DPCPX from adenosine A1 receptor in rat cerebral cortex
T1 sequence (P25099 whole entry): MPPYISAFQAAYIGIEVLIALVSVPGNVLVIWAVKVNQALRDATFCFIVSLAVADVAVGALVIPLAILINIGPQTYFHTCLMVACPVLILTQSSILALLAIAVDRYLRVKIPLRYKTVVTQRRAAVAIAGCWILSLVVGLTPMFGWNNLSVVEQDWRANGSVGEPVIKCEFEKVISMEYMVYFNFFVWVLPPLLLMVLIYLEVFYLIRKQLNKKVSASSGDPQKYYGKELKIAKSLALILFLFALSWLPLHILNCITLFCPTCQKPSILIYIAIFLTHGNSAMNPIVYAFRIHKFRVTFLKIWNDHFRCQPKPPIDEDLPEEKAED
In short: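 Rat brain membranes (cerebral cortex for A1, striatum for A2A) homogenized in 10 mM EDTA/10 mM Na-HEPES pH 7.4 with protease inhibitors, washed, stored at -80 °C. 40-70 µg protein incubated in triplicate with radioligand plus seven competitor concentrations in HEPES/EDTA buffer with 2 units/mL adenosine deaminase, 2.5 h, 21 °C. A1: [3H]DPCPX 2 nM, nonspecific with 10 µM NECA; A2A: [3H]ZM241385 0.5-1.2 nM, nonspecific with 10 µM XAC. GF/C filtration; single-site fit, Cheng-Prusoff Ki.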

Adenosine receptor A3 = molecular target: T2, Adenosine receptor A3 (Homo sapiens, UniProt P0DMS8); experiment: Displacement of [125I]ABA from human adenosine A3 receptor
T2 sequence (P0DMS8 whole entry): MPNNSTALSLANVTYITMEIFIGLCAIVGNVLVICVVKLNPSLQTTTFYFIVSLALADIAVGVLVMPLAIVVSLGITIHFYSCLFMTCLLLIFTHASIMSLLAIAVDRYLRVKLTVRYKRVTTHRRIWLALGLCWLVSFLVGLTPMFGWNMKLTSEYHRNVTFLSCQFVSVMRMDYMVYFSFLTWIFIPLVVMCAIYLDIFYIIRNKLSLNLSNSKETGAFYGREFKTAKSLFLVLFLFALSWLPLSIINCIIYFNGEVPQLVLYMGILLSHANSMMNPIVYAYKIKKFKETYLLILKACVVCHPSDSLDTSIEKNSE

Adenosine receptor A1 [2] = molecular target: T3, Adenosine receptor A1 (Homo sapiens, UniProt P30542); experiment: Displacement of [125I]ABA from human adenosine A1 receptor
T3 sequence (P30542 whole entry): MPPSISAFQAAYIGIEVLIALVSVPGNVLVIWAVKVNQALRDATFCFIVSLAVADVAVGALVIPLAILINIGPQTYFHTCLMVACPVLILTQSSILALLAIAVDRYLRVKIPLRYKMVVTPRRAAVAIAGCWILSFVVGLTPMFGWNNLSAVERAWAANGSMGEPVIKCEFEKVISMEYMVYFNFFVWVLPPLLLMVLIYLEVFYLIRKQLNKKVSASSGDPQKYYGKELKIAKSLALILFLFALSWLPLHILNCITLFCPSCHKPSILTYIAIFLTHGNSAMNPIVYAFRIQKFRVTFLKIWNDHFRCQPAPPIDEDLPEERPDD

SMILES	Ki (Adenosine receptor A1 [1])	Ki (Adenosine receptor A3)	Ki (Adenosine receptor A1 [2])
CCCn1c2nc(C34CCC(O)(CC3)CC4)nc-2c2n(c1=O)C[C@H](CC)N2 [(S)-8-ethyl-2-(4-hydroxybicyclo[2.2.2]octan-1-yl)-4-propyl-7,8-dihydro-1H-imidazo[1,2-g]purin-5(4H)-one]	> 100 nM		
CCCn1c2nc(C34CCC(CCC(=O)O)(CC3)CC4)nc-2c2n(c1=O)C[C@@H](C(C)C)N2 [(R)-3-(4-(8-isopropyl-5-oxo-4-propyl-4,5,7,8-tetrahydro-1H-imidazo[1,2-g]purin-2-yl)bicyclo[2.2.2]octan-1-yl)propanoic acid]		> 10000 nM	
CCCn1c2nc(C34CCC(O)(CC3)CC4)nc-2c2n(c1=O)C[C@@H](CC)N2 [(R)-8-ethyl-2-(4-hydroxybicyclo[2.2.2]octan-1-yl)-4-propyl-7,8-dihydro-1H-imidazo[1,2-g]purin-5(4H)-one]		> 10000 nM	

Continued, values first:

Ki (Adenosine receptor A1 [1])	Ki (Adenosine receptor A3)	Ki (Adenosine receptor A1 [2])	SMILES
> 250 nM			CCCn1c2nc(C34CCC(O)(CC3)CC4)nc-2c2n(c1=O)CC[C@@H](CC)N2 [(R)-9-ethyl-2-(4-hydroxybicyclo[2.2.2]octan-1-yl)-4-propyl-8,9-dihydropyrimido[1,2-g]purin-5(1H,4H,7H)-one]
	> 10000 nM	35 nM	CCCn1c2nc(C34CCC(O)(CC3)CC4)nc-2c2n(c1=O)C[C@@H](C(C)C)N2 [(R)-2-(4-hydroxybicyclo[2.2.2]octan-1-yl)-8-isopropyl-4-propyl-7,8-dihydro-1H-imidazo[1,2-g]purin-5(4H)-one]
> 250 nM			CCCn1c2nc(C34CCC(O)(CC3)CC4)nc-2c2n(c1=O)CC[C@@H](C)N2 [(R)-2-(4-hydroxybicyclo[2.2.2]octan-1-yl)-9-methyl-4-propyl-8,9-dihydropyrimido[1,2-g]purin-5(1H,4H,7H)-one]
